Most compounds without a hit are left out; they make up all but 2.3% or so of the library.
GSTO1 inh = blocks human GSTO1 in RBBP9 counter-screen; P78417; recombinant GSTO1, activity-based probe fluorescence polarization; inhibition, % at 5.96 µM; actives 1.1% (n = 300,000); AID 1974;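 active = inhibition above the campaign mean inhibition plus 3 SD, cut at about 35% in these data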;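 note: 0% = GSTO1-1 with DMSO and 100% = wells lacking GSTO1-1 enzyme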
PRMT1 inh = inhibitors of human PRMT1; Q99873; recombinant PRMT1, activity-based probe fluorescence polarization; inhibition, % at 2.79 µM; actives 1.3% (n = 370,000); AID 652257;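 active = inhibition above about 21% made by adding two undisclosed values, limit read from the data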
PME-1 primary = blocks human protein phosphatase methylesterase 1; actives 0.53% (n = 320,000); Q9Y570; inhibition, % at 5.9 µM; AID 2130; recombinant PME-1, FP-Rh probe fluorescence polarization;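 active = inhibition above the campaign mean of all compounds plus 3 SD, cut at about 26% in these data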;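 note: competitive labeling of PME-1 active site by serine hydrolase directed probe; 0% = PME-1 with DMSO and 100% = wells lacking PME-1 enzyme; inhibitors block probe labeling so polarization falls and inhibition rises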
Target sequence (Q9Y570 whole entry, looked up): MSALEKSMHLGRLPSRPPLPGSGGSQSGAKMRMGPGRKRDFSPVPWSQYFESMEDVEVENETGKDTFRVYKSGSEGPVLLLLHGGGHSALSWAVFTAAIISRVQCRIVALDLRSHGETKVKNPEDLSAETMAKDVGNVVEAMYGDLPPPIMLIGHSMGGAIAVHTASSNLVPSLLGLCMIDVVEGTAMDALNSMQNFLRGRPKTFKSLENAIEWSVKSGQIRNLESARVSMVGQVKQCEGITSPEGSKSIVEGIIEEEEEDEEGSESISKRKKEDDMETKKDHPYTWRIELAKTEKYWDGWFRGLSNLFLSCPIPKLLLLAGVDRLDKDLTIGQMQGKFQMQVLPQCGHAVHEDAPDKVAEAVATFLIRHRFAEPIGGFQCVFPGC
PAD4 inh = PAD4 (human) enzyme inhibition; inhibition, % at 6.36 µM; recombinant PAD4, RCA probe fluorescence polarization; actives 0.41% (n = 330,000); AID 485272;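 active = percent inhibition above a cutoff equal to the mean of all tested compounds plus 3 SD, cut at about 15% in these data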;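 note: 0% = PAD4 with RCA probe and DMSO and 100% = probe without PAD4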
Fam108B counter = blocks mouse Fam108B hydrolase in RBBP9 counter-screen | recombinant Fam108B, FP-Rh probe fluorescence polarization | actives 0.33% (n = 300,000) | AID 1947 | inhibition, % at 9.51 µM;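 active = inhibition above the screen mean inhibition plus 3 SD, computed separately per campaign, cut at about 18% in these data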;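 note: inhibitors lower polarization as less probe binds the enzyme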
RBBP9 inhibitor = inhibitors of human serine hydrolase RBBP9 | O75884 | inhibition, % at 7.94 µM | recombinant RBBP9, FP-Rh probe fluorescence polarization | actives 0.2% (n = 220,000);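 active = inhibition above the campaign mean of all tested compounds plus 3 SD, cut at about 14% in these data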;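 note: plate controls were DMSO wells with RBBP9 for no effect and wells lacking RBBP9 protein for full effect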
Target sequence (O75884 whole entry, looked up): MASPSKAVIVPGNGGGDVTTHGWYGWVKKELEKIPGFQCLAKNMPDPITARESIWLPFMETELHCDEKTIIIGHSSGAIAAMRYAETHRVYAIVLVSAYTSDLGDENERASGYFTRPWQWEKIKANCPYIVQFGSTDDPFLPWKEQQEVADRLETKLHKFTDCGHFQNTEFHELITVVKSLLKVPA
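System: RBBP9 protein | Quantity: 2.5 µM RBBP9 dispensing solution, before mixing | Reagent: FP-Rh probe, 375 nM dispensing solution | Timing: Enzyme-compound preincubation 30 min, then probe labeling 45 min, 25 °C | Measured by: Fluorescence polarization | Read-out: % inhibition | Replication: One well per compound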
* hit, by the source's call; / = no result shown.

SMILES	GSTO1 inh	PRMT1 inh	PME-1 primary	PAD4 inh	Fam108B counter	RBBP9 inhibitor
CC(C)OC(=O)CSc1nnc(-c2ccccn2)n1-c1ccccc1	36.6*	-0.6	-0.4	-3.5	-2.0	-13.3
CC1(OC(=O)c2ccc(Cl)nc2)C(=O)C=C2C=C(c3ccc(C#N)cc3)OC=C2C1=O (centres undefined)	36.0*	/	12.4	1.2	12.1	/
COC(=O)C1=C(C)N(Cc2cccc(C(F)(F)F)c2)C(=NCc2ccc(OC)cc2)NC1c1cccc(Cl)c1 (centres undefined)	/	0.9	/	/	/	/
Cc1ccc(C(=S)N2CCN(Cc3ccccc3)CC2)cc1	6.6	22.0*	-2.0	-6.3	0.3	-2.0
O=C(O)/C=C/c1cn(-c2ccccc2)nc1-c1ccc(-c2ccc([N+](=O)[O-])cc2)o1	-22.0	4.2	27.3*	-6.6	-10.6	-4.8
O=C1/C(=C/c2cccs2)CCC/C1=C\c1cccs1	-5.4	1.2	-2.2	-5.8	-5.0	/
CCOc1ccc(S(=O)(=O)NCCC(=O)NCc2ccc(OC)c(OC)c2)cc1	/	0.8	-0.9	-0.6	/	/
Fc1cccc(Cl)c1CNc1ccc(N2CCCC2)cc1	36.6*	6.3	13.0	3.8	9.4	-4.0
CCCCCC(=O)N=Nc1c(O)[nH]c2ccc([N+](=O)[O-])cc12	8.9	-0.5	5.9	3.9	-0.7	-8.4
COc1cc(/C=C2\CCc3c2nc2ccccc2c3C(=O)O)cc(OC)c1OC	35.1*	9.2	-6.0	3.5	10.7	-0.7
COc1ccc(C(=O)CSc2ccc(-c3ccco3)nn2)cc1	0.4	23.2*	-3.5	0.8	-0.3	-5.1
CCOC(=O)C1=C(C)N=c2s/c(=C3/C(=O)Nc4ccccc43)c(=O)n2C1c1ccc(C)cc1 (centres undefined)	-13.8	22.9*	-2.2	-10.9	4.7	-0.7
CCc1ccc(N2CSC3=C(C#N)C(c4cccs4)CC(=O)N3C2)cc1 (centres undefined)	7.0	/	1.9	-2.5	-2.8	-5.9
O=C1COc2ccc(S(=O)(=O)N3CCCCC3)cc2N1	-0.7	-2.4	-2.1	-6.0	0.8	/
Cc1ccc2c(c1)Oc1ccc(NC(=O)CCl)cc1C(=O)N2	91.8*	4.3	-7.5	0.2	-24.2	0.0
C(=C\CSc1nnnn1-c1ccccc1)/CSc1nnnn1-c1ccccc1	3.0	-0.8	2.9	1.3	0.6	-0.9
CCS(=O)(=O)N1CCN(C(=O)COc2ccc(-c3ccccc3)cc2)CC1	3.6	1.4	0.0	1.8	2.6	6.9
Cc1ccc(CC(=O)NNC(=O)c2ccncc2)cc1C	-4.9	23.8*	-3.2	2.1	2.1	/
CCc1ccc(-c2ccc(SCC(=O)Nc3nnc(C)s3)nn2)cc1	35.6*	-2.0	-1.5	0.4	5.6	-2.6
CC(=O)OCC(=O)C1(O)CCC2C3CC(F)C4=CC(=O)CCC4(C)C3C(O)CC21C (centres undefined)	/	-5.1	/	/	/	/
COc1ccc(-n2c(-c3ccc(Cl)cc3)c[nH]c2=S)cc1	-3.3	23.8*	6.9	-7.6	4.6	/
Cc1nc2ccc(C(=O)N3c4ccccc4N=C(c4ccc(C(F)(F)F)cc4)C3C(=O)NC(C)(C)C)cc2[nH]1 (centres undefined)	/	3.5	/	/	/	/
COc1ccccc1C(=O)NC(=S)Nc1cccc2cc(O)ccc12	-2.8	0.0	30.9*	-3.3	5.3	/
Cc1nn(Cc2ccc(Cl)cc2Cl)c(C)c1NC(=O)c1nn(C)cc1Cl	5.5	-1.2	0.7	-3.6	5.2	-5.9
COc1cccc(C(=O)Oc2ccc(/C=N/Nc3ccc(C(=O)O)cc3)cc2OC)c1	-0.5	8.2	31.7*	-1.6	14.1	/
SMILES	GSTO1 inh	PRMT1 inh	PME-1 primary	PAD4 inh	Fam108B counter	RBBP9 inhibitor
Cc1ccc(CC(=S)N2CCOCC2)cc1	36.6*	2.5	-5.8	-4.6	-1.9	-0.7
O=[N+]([O-])c1cc(C=Nc2ccc3ccccc3c2)ccc1Br	13.8	2.9	1.2	-2.2	1.1	-7.2
COc1cccc(-c2c(-c3ccccc3OC)ncn2Cc2cccc(-c3ccccc3)c2)c1	/	3.0	/	/	/	/
O=C(NC1CCCC1)c1sc(=S)n2c1[nH]c(=O)c1ccccc12	-110.2	-3.5	7.7	0.6	15.9	0.7
CC(=O)Nc1cccc(C(=O)/C=C/c2ccc[nH]2)c1	13.0	21.6*	-2.8	-2.9	1.6	-9.8
CCN(CC)CCNC(=O)c1cn(CC)c2ccc(S(=O)(=O)N(C)C3CCCCC3)cc2c1=O	-2.2	-1.1	22.2	-2.7	-3.0	/
Cc1ccccc1NS(=O)(=O)c1nnc(NC(=O)c2ccc(Cl)cc2)s1	-47.2	-0.7	-7.0	0.2	-5.3	/
CCn1c(=O)c2cc(C(=O)NCCOC)sc2c2ccccc21	-4.3	-3.6	-2.6	3.8	-0.1	/
N#CCCN(C(=O)COC(=O)c1nc(Cl)ccc1Cl)c1ccccc1	-3.4	3.2	-6.2	-5.9	3.2	/
CCOC(=O)C1(Cc2cccc(Cl)c2)CCCN(C(=O)c2cc(C(C)C)nn2C)C1 (centres undefined)	7.4	-1.8	4.2	1.5	1.6	/
O=C(OCC(=O)N1CCN(c2ccccc2)CC1)c1ccc(Cl)nc1	-1.1	-1.8	0.0	3.5	2.7	/
Cc1ccc(CCNC(=O)C2CCN(S(=O)(=O)N3CCCCC3)CC2)cc1	-2.4	-2.4	3.3	-0.1	4.5	/
COCCCNC(=O)/C(C#N)=C/c1ccc(OCC(=O)O)c(OC)c1	41.0*	7.4	-7.2	-3.4	17.7	2.6
O=C(N=C1SC2CS(=O)(=O)CC2N1c1ccccc1F)C1CCCCC1 (centres undefined)	1.7	-1.4	-1.5	-1.5	-1.4	/
COc1cccc(CNC(=O)C(=O)NCC2CCCN2S(=O)(=O)c2cc(C)ccc2C)c1 (centres undefined)	-0.1	0.8	2.7	-9.1	-0.8	/
CC(=O)NC1C(=O)N=C(SC(C)C(=O)Nc2cccc(Cl)c2)NC1=O (centres undefined)	-16.2	22.2*	2.8	-1.7	-3.2	4.7
Cc1cc(C)c(C#N)c(SCc2nc3ccccc3[nH]2)n1	-5.6	9.0	28.8*	-1.1	0.9	-5.3
COC(=O)[C@@]1(Cc2ccc(F)cc2)[C@H]2c3cc(C(=O)N4CCCC4)n(Cc4ccc(C)o4)c3C[C@H]2CN1C(=O)c1ccccc1	/	24.2*	/	/	/	/
CCn1cc(C(=O)NCCCN2CC(C)CC(C)C2)c(=O)c2cc(S(=O)(=O)N(C)C3CCCCC3)ccc21 (centres undefined)	1.0	1.8	33.3*	0.8	-9.5	/
CC(C)(C)c1ccc(NS(=O)(=O)c2ccc(N)cc2)cc1	35.8*	0.3	1.1	-2.8	-0.1	-11.2
Cc1nc(SCC(=O)O)c(C#N)c(-c2ccco2)c1C(=O)N(C)C	-2.8	-2.1	7.7	4.2	-3.3	-4.0
O=C(CCCCl)NC(=S)Nc1ccc(CN2CCOCC2)cc1	-8.9	1.6	-0.1	1.4	-2.6	0.3
Cc1ccc(NCC(O)C(O)C(O)CO)c(N=Nc2ccccc2)c1C (centres undefined)	9.7	-4.1	52.4*	3.9	1.1	3.8
CC(C)CC(=O)Nc1nc2ccc(S(C)(=O)=O)cc2s1	3.8	22.8*	1.3	0.2	-3.2	-7.5
